In ChEMBL document CHEMBL4689842, “EUbOPEN Chemogenomics Library wave 1” (2021):

Tested on: U2OS
Assay: Multiplex assay against U2OS
Assay type: toxicity, cell-based
Details: human
How it was run: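 Imaging took place on a CQ1 microscope at 37°C and 5% CO2 once compound had been added to live cells stained at seeding with Hoechst33342, BioTracker Green Microtubule Cytoskeleton Dye, MitoTracker Red and Annexin V Alexa Fluor 680. CellPathfinder machine-learning gating classed cells as Hoechst high-intensity objects or normal cells, classed normal cells as having healthy, pyknosed or fragmented nuclei, and classed pyknosed cells as mitotic or apoptotic. Tubulin, mitochondrial-mass and membrane-permeability phenotypes are per cents of the healthy-nucleus cells.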

[1] = 12 h, 1 µM, compound concentration 1 uM, replicate 1
[2] = 12 h, 1 µM, compound concentration 1 uM, replicate 2
[3] = 12 h, 10 µM, compound concentration 10 uM, replicate 1
[4] = 12 h, 10 µM, compound concentration 10 uM, replicate 2
[5] = 24 h, 1 µM, compound concentration 1 uM, replicate 1
[6] = 24 h, 1 µM, compound concentration 1 uM, replicate 2
[7] = 24 h, 10 µM, compound concentration 10 uM, replicate 1
[8] = 24 h, 10 µM, compound concentration 10 uM, replicate 2

CCOc1cc(N2CCC(O)CC2)ccc1Nc1ncc2c(n1)N(C1CCCC1)CCC(=O)N2C
Population Apoptotic (%) [1]: 46%
Population Fragmented Nuclei (%) [1]: 5%
Population Healthy Nuclei (%) [1]: 86%
Population Hoechst High Intensity Objects (%) [1]: 4%
Population Membrane Permeable-Phenotype (%) [1]: 16%
Population Mitochondria Different-Phenotype (%) [1]: 14%
Population Mitotic Cells (%) [1]: 53%
Population Normal (%) [1]: 95%
Population Pyknosed Nuclei (%) [1]: 8%
Population Tubulin-Different-Phenotype (%) [1]: 18%
Population Apoptotic (%) [2]: 50%
Population Fragmented Nuclei (%) [2]: 8%
Population Healthy Nuclei (%) [2]: 89%
Population Hoechst High Intensity Objects (%) [2]: 7%
Population Membrane Permeable-Phenotype (%) [2]: 18%
Population Mitochondria Different-Phenotype (%) [2]: 16%
Population Mitotic Cells (%) [2]: 50%
Population Normal (%) [2]: 92%
Population Pyknosed Nuclei (%) [2]: 2%
Population Tubulin-Different-Phenotype (%) [2]: 17%
Population Apoptotic (%) [3]: 27%
Population Fragmented Nuclei (%) [3]: 4%
Population Healthy Nuclei (%) [3]: 89%
Population Hoechst High Intensity Objects (%) [3]: 1%
Population Membrane Permeable-Phenotype (%) [3]: 5%
Population Mitochondria Different-Phenotype (%) [3]: 24%
Population Mitotic Cells (%) [3]: 72%
Population Normal (%) [3]: 98%
Population Pyknosed Nuclei (%) [3]: 5%
Population Tubulin-Different-Phenotype (%) [3]: 28%
Population Apoptotic (%) [4]: 33%
Population Fragmented Nuclei (%) [4]: 7%
Population Healthy Nuclei (%) [4]: 90%
Population Hoechst High Intensity Objects (%) [4]: 8%
Population Membrane Permeable-Phenotype (%) [4]: 7%
Population Mitochondria Different-Phenotype (%) [4]: 33%
Population Mitotic Cells (%) [4]: 66%
Population Normal (%) [4]: 91%
Population Pyknosed Nuclei (%) [4]: 2%
Population Tubulin-Different-Phenotype (%) [4]: 27%
Population Fragmented Nuclei (%) [5]: 7%
Population Healthy Nuclei (%) [5]: 87%
Population Hoechst High Intensity Objects (%) [5]: 2%
Population Membrane Permeable-Phenotype (%) [5]: 8%
Population Mitochondria Different-Phenotype (%) [5]: 17%
Population Normal (%) [5]: 97%
Population Tubulin-Different-Phenotype (%) [5]: 18%
Population Apoptotic (%) [6]: 60%
Population Fragmented Nuclei (%) [6]: 10%
Population Healthy Nuclei (%) [6]: 85%
Population Hoechst High Intensity Objects (%) [6]: 6%
Population Membrane Permeable-Phenotype (%) [6]: 11%
Population Mitochondria Different-Phenotype (%) [6]: 20%
Population Mitotic Cells (%) [6]: 40%
Population Normal (%) [6]: 93%
Population Pyknosed Nuclei (%) [6]: 4%
Population Tubulin-Different-Phenotype (%) [6]: 20%
Population Apoptotic (%) [7]: 44%
Population Fragmented Nuclei (%) [7]: 3%
Population Healthy Nuclei (%) [7]: 93%
Population Hoechst High Intensity Objects (%) [7]: 1%
Population Membrane Permeable-Phenotype (%) [7]: 5%
Population Mitochondria Different-Phenotype (%) [7]: 22%
Population Mitotic Cells (%) [7]: 55%
Population Normal (%) [7]: 98%
Population Pyknosed Nuclei (%) [7]: 3%
Population Tubulin-Different-Phenotype (%) [7]: 24%
Population Apoptotic (%) [8]: 20%
Population Fragmented Nuclei (%) [8]: 9%
Population Healthy Nuclei (%) [8]: 87%
Population Hoechst High Intensity Objects (%) [8]: 7%
Population Membrane Permeable-Phenotype (%) [8]: 2%
Population Mitochondria Different-Phenotype (%) [8]: 24%
Population Mitotic Cells (%) [8]: 80%
Population Normal (%) [8]: 92%
Population Pyknosed Nuclei (%) [8]: 2%
Population Tubulin-Different-Phenotype (%) [8]: 38%
